Data: ChEMBL document CHEMBL1914423, “New imidazo[2,1-b]thiazole derivatives: synthesis, in vitro anticancer evaluation, and in silico studies” (Eur J Med Chem, 2011)

Test system: CCRF-CEM
Experiment: Anticancer activity against human CCRF-CEM cells assessed as cell growth at 10^-5 M after 48 hrs by SRB assay
Format: functional
Details: read-out: Activity
In short: (§1)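 NCI-60 single-dose screen at one concentration. Cells grown in RPMI 1640 with 5% FBS and 2 mM L-glutamine, plated at 5000–40,000 cells/well, and pre-incubated 24 h at 37 °C in 5% CO2 before DMSO-dissolved drug was added. Cells fixed with TCA, SRB-stained, absorbance read at 515 nm. Percent growth calculated against time-zero and untreated control plates.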

Structure (SMILES) | growth at 10 µM [%]
COc1cccc(-c2nc3sccn3c2-c2ccnc(NCCNC(=O)c3ccc(N4CCOCC4)c(C(F)(F)F)c3)n2)c1 | 54.6

Test system: RPMI-8226
Experiment: Anticancer activity against human RPMI8226 cells assessed as cell growth at 10^-5 M after 48 hrs by SRB assay
Format: functional
Details: RPMI-8226, 48 h, read-out: Activity

Structure (SMILES) | growth at 10 µM [%]
COc1cccc(-c2nc3sccn3c2-c2ccnc(NCCNC(=O)c3ccc(N4CCOCC4)c(C(F)(F)F)c3)n2)c1 | 39

Test system: EKVX
Experiment: Anticancer activity against human EKVX cells assessed as cell growth at 10^-5 M after 48 hrs by SRB assay
Format: functional
Details: read-out: Activity
In short: as §1

Structure (SMILES) | growth at 10 µM [%]
COc1cccc(-c2nc3sccn3c2-c2ccnc(NCCNC(=O)c3ccc(N4CCOCC4)c(C(F)(F)F)c3)n2)c1 | 74.1

Test system: HOP-62
Experiment: Anticancer activity against human HOP62 cells assessed as cell growth at 10^-5 M after 48 hrs by SRB assay
Format: functional
Details: HOP-62, 48 h, read-out: Activity
In short: as §1

Structure (SMILES) | growth at 10 µM [%]
COc1cccc(-c2nc3sccn3c2-c2ccnc(NCCNC(=O)c3ccc(N4CCOCC4)c(C(F)(F)F)c3)n2)c1 | 99.4

Test system: HOP-92
Experiment: Anticancer activity against human HOP92 cells assessed as cell growth at 10^-5 M after 48 hrs by SRB assay
Format: functional
Details: HOP-92, 48 h, read-out: Activity
In short: as §1

Structure (SMILES) | growth at 10 µM [%]
COc1cccc(-c2nc3sccn3c2-c2ccnc(NCCNC(=O)c3ccc(N4CCOCC4)c(C(F)(F)F)c3)n2)c1 | 85.1

Test system: NCI-H226
Experiment: Anticancer activity against human NCI-H226 cells assessed as cell growth at 10^-5 M after 48 hrs by SRB assay
Format: functional
Details: NCI-H226, 48 h, read-out: Activity

Structure (SMILES) | growth at 10 µM [%]
COc1cccc(-c2nc3sccn3c2-c2ccnc(NCCNC(=O)c3ccc(N4CCOCC4)c(C(F)(F)F)c3)n2)c1 | 85.4

Test system: NCI-H23
Experiment: Anticancer activity against human NCI-H23 cells assessed as cell growth at 10^-5 M after 48 hrs by SRB assay
Format: functional
Details: NCI-H23, 48 h, read-out: Activity

Structure (SMILES) | growth at 10 µM [%]
COc1cccc(-c2nc3sccn3c2-c2ccnc(NCCNC(=O)c3ccc(N4CCOCC4)c(C(F)(F)F)c3)n2)c1 | 102

Test system: NCI-H322M
Experiment: Anticancer activity against human NCI-H322M cells assessed as cell growth at 10^-5 M after 48 hrs by SRB assay
Format: functional
Details: read-out: Activity

Structure (SMILES) | growth at 10 µM [%]
COc1cccc(-c2nc3sccn3c2-c2ccnc(NCCNC(=O)c3ccc(N4CCOCC4)c(C(F)(F)F)c3)n2)c1 | 101

Test system: NCI-H522
Experiment: Anticancer activity against human NCI-H522 cells assessed as cell growth at 10^-5 M after 48 hrs by SRB assay
Format: functional
Details: NCI-H522, 48 h, read-out: Activity

Structure (SMILES) | growth at 10 µM [%]
COc1cccc(-c2nc3sccn3c2-c2ccnc(NCCNC(=O)c3ccc(N4CCOCC4)c(C(F)(F)F)c3)n2)c1 | 60.6

Test system: HCT-116
Experiment: Anticancer activity against human HCT116 cells assessed as cell growth at 10^-5 M after 48 hrs by SRB assay
Format: functional
Details: HCT-116, 48 h, read-out: Activity
In short: as §1

Structure (SMILES) | growth at 10 µM [%]
COc1cccc(-c2nc3sccn3c2-c2ccnc(NCCNC(=O)c3ccc(N4CCOCC4)c(C(F)(F)F)c3)n2)c1 | 82.6

Test system: HCT-15
Experiment: Anticancer activity against human HCT15 cells assessed as cell growth at 10^-5 M after 48 hrs by SRB assay
Format: functional
Details: HCT-15, 48 h, read-out: Activity
In short: as §1

Structure (SMILES) | growth at 10 µM [%]
COc1cccc(-c2nc3sccn3c2-c2ccnc(NCCNC(=O)c3ccc(N4CCOCC4)c(C(F)(F)F)c3)n2)c1 | 66.6

Test system: HT-29
Experiment: Anticancer activity against human HT-29 cells assessed as cell growth at 10^-5 M after 48 hrs by SRB assay
Format: functional
Details: HT-29, 48 h, read-out: Activity
In short: as §1

Structure (SMILES) | growth at 10 µM [%]
COc1cccc(-c2nc3sccn3c2-c2ccnc(NCCNC(=O)c3ccc(N4CCOCC4)c(C(F)(F)F)c3)n2)c1 | 50

Test system: KM12
Experiment: Anticancer activity against human KM12 cells assessed as cell growth at 10^-5 M after 48 hrs by SRB assay
Format: functional
Details: KM12, 48 h, read-out: Activity
In short: as §1

Structure (SMILES) | growth at 10 µM [%]
COc1cccc(-c2nc3sccn3c2-c2ccnc(NCCNC(=O)c3ccc(N4CCOCC4)c(C(F)(F)F)c3)n2)c1 | 76.2

Test system: SF-268
Experiment: Anticancer activity against human SF268 cells assessed as cell growth at 10^-5 M after 48 hrs by SRB assay
Format: functional
Details: SF-268, 48 h, read-out: Activity

Structure (SMILES) | growth at 10 µM [%]
COc1cccc(-c2nc3sccn3c2-c2ccnc(NCCNC(=O)c3ccc(N4CCOCC4)c(C(F)(F)F)c3)n2)c1 | 89.7

Test system: SF-539
Experiment: Anticancer activity against human SF539 cells assessed as cell growth at 10^-5 M after 48 hrs by SRB assay
Format: functional
Details: SF-539, 48 h, read-out: Activity

Structure (SMILES) | growth at 10 µM [%]
COc1cccc(-c2nc3sccn3c2-c2ccnc(NCCNC(=O)c3ccc(N4CCOCC4)c(C(F)(F)F)c3)n2)c1 | 79

Test system: SNB-75
Experiment: Anticancer activity against human SNB75 cells assessed as cell growth at 10^-5 M after 48 hrs by SRB assay
Format: functional
Details: SNB-75, 48 h, read-out: Activity
In short: (§2)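 NCI-60 single-dose screen: cells in RPMI 1640 with 5% FBS and 2 mM L-glutamine, plated at 5000–40,000 cells/well by doubling time, and preincubated 24 h at 37 °C. Compound given at one concentration from DMSO stock. Cells TCA-fixed and SRB-stained, absorbance at 515 nm. Percent growth relative to time-zero and untreated controls; inhibition % = 100 − growth %.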

Structure (SMILES) | growth at 10 µM [%]
COc1cccc(-c2nc3sccn3c2-c2ccnc(NCCNC(=O)c3ccc(N4CCOCC4)c(C(F)(F)F)c3)n2)c1 | 82.5

Test system: U-251
Experiment: Anticancer activity against human U251 cells assessed as cell growth at 10^-5 M after 48 hrs by SRB assay
Format: functional
Details: U-251, 48 h, read-out: Activity
In short: as §2

Structure (SMILES) | growth at 10 µM [%]
COc1cccc(-c2nc3sccn3c2-c2ccnc(NCCNC(=O)c3ccc(N4CCOCC4)c(C(F)(F)F)c3)n2)c1 | 87.2

Test system: LOX IMVI
Experiment: Anticancer activity against human LOXIMVI cells assessed as cell growth at 10^-5 M after 48 hrs by SRB assay
Format: functional
Details: read-out: Activity
In short: as §1

Structure (SMILES) | growth at 10 µM [%]
COc1cccc(-c2nc3sccn3c2-c2ccnc(NCCNC(=O)c3ccc(N4CCOCC4)c(C(F)(F)F)c3)n2)c1 | 73.5

Test system: Malme-3M
Experiment: Anticancer activity against human MALME-3M cells assessed as cell growth at 10^-5 M after 48 hrs by SRB assay
Format: functional
Details: read-out: Activity
In short: as §1

Structure (SMILES) | growth at 10 µM [%]
COc1cccc(-c2nc3sccn3c2-c2ccnc(NCCNC(=O)c3ccc(N4CCOCC4)c(C(F)(F)F)c3)n2)c1 | 78.4

Test system: SK-MEL-2
Experiment: Anticancer activity against human SK-MEL-2 cells assessed as cell growth at 10^-5 M after 48 hrs by SRB assay
Format: functional
Details: SK-MEL-2, 48 h, read-out: Activity

Structure (SMILES) | growth at 10 µM [%]
COc1cccc(-c2nc3sccn3c2-c2ccnc(NCCNC(=O)c3ccc(N4CCOCC4)c(C(F)(F)F)c3)n2)c1 | 86.5

Test system: OVCAR-3
Experiment: Anticancer activity against human OVCAR3 cells assessed as cell growth at 10^-5 M after 48 hrs by SRB assay
Format: functional
Details: OVCAR-3, 48 h, read-out: Activity

Structure (SMILES) | growth at 10 µM [%]
COc1cccc(-c2nc3sccn3c2-c2ccnc(NCCNC(=O)c3ccc(N4CCOCC4)c(C(F)(F)F)c3)n2)c1 | 93.8

Test system: OVCAR-5
Experiment: Anticancer activity against human OVCAR5 cells assessed as cell growth at 10^-5 M after 48 hrs by SRB assay
Format: functional
Details: OVCAR-5, 48 h, read-out: Activity

Structure (SMILES) | growth at 10 µM [%]
COc1cccc(-c2nc3sccn3c2-c2ccnc(NCCNC(=O)c3ccc(N4CCOCC4)c(C(F)(F)F)c3)n2)c1 | 96.9

Test system: OVCAR-8
Experiment: Anticancer activity against human OVCAR8 cells assessed as cell growth at 10^-5 M after 48 hrs by SRB assay
Format: functional
Details: OVCAR-8, 48 h, read-out: Activity

Structure (SMILES) | growth at 10 µM [%]
COc1cccc(-c2nc3sccn3c2-c2ccnc(NCCNC(=O)c3ccc(N4CCOCC4)c(C(F)(F)F)c3)n2)c1 | 62.4

Test system: SK-OV-3
Experiment: Anticancer activity against human SKOV3 cells assessed as cell growth at 10^-5 M after 48 hrs by SRB assay
Format: functional
Details: SK-OV-3, 48 h, read-out: Activity

Structure (SMILES) | growth at 10 µM [%]
COc1cccc(-c2nc3sccn3c2-c2ccnc(NCCNC(=O)c3ccc(N4CCOCC4)c(C(F)(F)F)c3)n2)c1 | 82.8

Test system: 786-0
Experiment: Anticancer activity against human 786-0 cells assessed as cell growth at 10^-5 M after 48 hrs by SRB assay
Format: functional
Details: 786-0, 48 h, read-out: Activity
In short: as §1

Structure (SMILES) | growth at 10 µM [%]
COc1cccc(-c2nc3sccn3c2-c2ccnc(NCCNC(=O)c3ccc(N4CCOCC4)c(C(F)(F)F)c3)n2)c1 | 71.5

Test system: A498
Experiment: Anticancer activity against human A498 cells assessed as cell growth at 10^-5 M after 48 hrs by SRB assay
Format: functional
Details: A498, 48 h, read-out: Activity
In short: as §1

Structure (SMILES) | growth at 10 µM [%]
COc1cccc(-c2nc3sccn3c2-c2ccnc(NCCNC(=O)c3ccc(N4CCOCC4)c(C(F)(F)F)c3)n2)c1 | 64.6

Test system: ACHN
Experiment: Anticancer activity against human ACHN cells assessed as cell growth at 10^-5 M after 48 hrs by SRB assay
Format: functional
Details: read-out: Activity
In short: as §1

Structure (SMILES) | growth at 10 µM [%]
COc1cccc(-c2nc3sccn3c2-c2ccnc(NCCNC(=O)c3ccc(N4CCOCC4)c(C(F)(F)F)c3)n2)c1 | 70.6

Test system: UO-31
Experiment: Anticancer activity against human UO31 cells assessed as cell growth at 10^-5 M after 48 hrs by SRB assay
Format: functional
Details: UO-31, 48 h, read-out: Activity
In short: as §2

Structure (SMILES) | growth at 10 µM [%]
COc1cccc(-c2nc3sccn3c2-c2ccnc(NCCNC(=O)c3ccc(N4CCOCC4)c(C(F)(F)F)c3)n2)c1 | 58.2

Test system: DU-145
Experiment: Anticancer activity against human DU145 cells assessed as cell growth at 10^-5 M after 48 hrs by SRB assay
Format: functional
Details: DU-145, 48 h, read-out: Activity
In short: as §1

Structure (SMILES) | growth at 10 µM [%]
COc1cccc(-c2nc3sccn3c2-c2ccnc(NCCNC(=O)c3ccc(N4CCOCC4)c(C(F)(F)F)c3)n2)c1 | 111

Test system: MCF7
Experiment: Anticancer activity against human MCF7 cells assessed as cell growth at 10^-5 M after 48 hrs by SRB assay
Format: functional
Details: MCF7, 48 h, read-out: Activity
In short: as §1

Structure (SMILES) | growth at 10 µM [%]
COc1cccc(-c2nc3sccn3c2-c2ccnc(NCCNC(=O)c3ccc(N4CCOCC4)c(C(F)(F)F)c3)n2)c1 | 90.9

Test system: MDA-MB-231
Experiment: Anticancer activity against human MDA-MB-231 cells assessed as cell growth at 10^-5 M after 48 hrs by SRB assay
Format: functional
Details: MDA-MB-231, 48 h, read-out: Activity
In short: as §1

Structure (SMILES) | growth at 10 µM [%]
COc1cccc(-c2nc3sccn3c2-c2ccnc(NCCNC(=O)c3ccc(N4CCOCC4)c(C(F)(F)F)c3)n2)c1 | 94.2

Test system: BT-549
Experiment: Anticancer activity against human BT549 cells assessed as cell growth at 10^-5 M after 48 hrs by SRB assay
Format: functional
Details: BT-549, 48 h, read-out: Activity
In short: as §1

Structure (SMILES) | growth at 10 µM [%]
COc1cccc(-c2nc3sccn3c2-c2ccnc(NCCNC(=O)c3ccc(N4CCOCC4)c(C(F)(F)F)c3)n2)c1 | 74.8

Test system: T47D
Experiment: Anticancer activity against human T47D cells assessed as cell growth at 10^-5 M after 48 hrs by SRB assay
Format: functional
Details: read-out: Activity
In short: as §2

Structure (SMILES) | growth at 10 µM [%]
COc1cccc(-c2nc3sccn3c2-c2ccnc(NCCNC(=O)c3ccc(N4CCOCC4)c(C(F)(F)F)c3)n2)c1 | 67
